From ChEMBL document CHEMBL1157145, “Cytotoxic activity of proflavine diureas: synthesis, antitumor, evaluation and DNA binding properties of 1',1''-(acridin-3,6-diyl)-3',3''-dialkyldiureas” (Bioorg Med Chem, 2008)
Activity calls are given as the source filed them. The calls are words filed in the database; no cut-off is given here.

Experiments:
HeLa [1] = assay: Cell cycle arrest in human HeLa cells assessed as accumulation at G0/G1 phase at 7.80 uM after 48 hrs; assay type: functional
Method in brief: (§1)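 Cells seeded at 8 · 10^5 per 60 mm dish, allowed to settle 24 h (37 °C, 5% CO2), then exposed to the drug for 24 or 48 h. Adherent plus floating cells (5 · 10^5) were fixed in cold 70% ethanol at −20 °C overnight, treated with RNase A (100 µg/mL) and stained with propidium iodide (20 µg/mL) in Vindelov's solution for 30 min at RT. Flow cytometry used 488 nm excitation, FL-2 at 585 ± 21 nm, and histograms were modelled for G0/G1, S and G2/M fractions.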

HeLa [2] = assay: Cell cycle arrest in human HeLa cells assessed as accumulation at G0/G1 phase at 7.80 uM after 24 hrs; assay type: functional; method in brief: as §1
HCT-116 [3] = assay: Cell cycle arrest in human HCT116 cells assessed as accumulation at G2/M phase at 5.10 uM after 48 hrs; assay type: functional; method in brief: as §1
HCT-116 [4] = assay: Antiproliferative activity against human HCT116 cells assessed as increase of floating cells in total cell population at 5.10 uM after 24 hrs; assay type: functional
Method in brief: (§2)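 Cells seeded (8 · 10^5 per 60 mm dish), allowed to settle 24 h at 37 °C, 5% CO2, then treated with a single concentration for 24 or 48 h. Adherent and floating cells counted by Coulter counter. Total cell number given as % of untreated control; floating cells as % of total cell number.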

HeLa [5] = assay: Cell cycle arrest in human HeLa cells assessed as accumulation at G2/M phase at 7.80 uM after 24 hrs; assay type: functional; method in brief: as §1
HeLa [6] = assay: Antiproliferative activity against human HeLa cells assessed as increase of floating cells in total cell population at 7.80 uM after 24 hrs; assay type: functional; method in brief: as §2
HCT-116 [7] = assay: Cell cycle arrest in human HCT116 cells assessed as accumulation at G0/G1 phase at 5.10 uM after 24 hrs; assay type: functional
Method in brief: (§3)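 Adherent plus floating cells (5 · 10^5) collected 24 or 48 h after treatment, fixed in cold 70% ethanol at −20 °C overnight, washed in PBS. RNase A (100 µg/mL) and propidium iodide (20 µg/mL) in Vindelov's solution, 30 min at RT. Flow cytometry with 488 nm excitation, emission 585 ± 21 nm; % cells per cycle phase from DNA content histograms.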

HeLa [8] = assay: Induction of apoptosis in human HeLa cells at 7.80 uM after 48 hrs; assay type: functional
Method in brief: (§4)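 After 24 or 48 h of drug exposure, all cells were collected, combining trypsinised adherent cells with floating cells from the medium. Cells (1 × 10^6) were fixed in cold 70% ethanol overnight at −20 °C and stained with DAPI (10 µg/mL) for 30 min in the dark at RT. Under fluorescence microscopy, 300 cells per sample were scored, with condensed or fragmented nuclei counted as apoptotic.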

DNA [9] = assay: Binding affinity to calf thymus DNA at 50 uM by circular dichroism spectrophotometric titration; assay type: nucleic-acid assay; conditions: Bos taurus
HCT-116 [10] = assay: Induction of DNA fragmentation in human HCT116 cells after 24 hrs; assay type: functional, cell-based
Method in brief: (§5)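 HCT-116 cells were treated for 24 or 48 h. Adherent and floating cells (5 × 10^5) were pooled, fixed in cold 70% ethanol and held overnight at −20 °C. Samples were treated with RNase A (100 µg/mL) and stained with propidium iodide (20 µg/mL) in Vindelov's solution for 30 min at RT. Flow cytometry used 488 nm excitation with emission at 585 nm. Subdiploid (subG0/G1) particles were scored on a logarithmic scale, with debris gated out on FSC × SSC.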

HCT-116 [11] = assay: Antiproliferative activity against human HCT116 cells assessed as decrease in total cell population at 5.10 uM after 48 hrs; assay type: functional; design: scale not given: the % may be the effect or the level left; method in brief: as §2
HCT-116 [12] = assay: Antiproliferative activity against human HCT116 cells assessed as increase of floating cells in total cell population at 5.10 uM after 48 hrs; assay type: functional; method in brief: as §2
HeLa [13] = assay: Antiproliferative activity against human HeLa cells assessed as decrease in total cell population at 7.80 uM after 24 hrs; assay type: functional; design: scale not given: the % may be the effect or the level left; method in brief: as §2
HCT-116 [14] = assay: Induction of apoptosis in human HCT116 cells at 5.10 uM after 48 hrs; assay type: functional; method in brief: as §4
HeLa [15] = assay: Antiproliferative activity against human HeLa cells assessed as increase of floating cells in total cell population at 7.80 uM after 48 hrs; assay type: functional; method in brief: as §2
HeLa [16] = assay: Cell cycle arrest in human HeLa cells assessed as accumulation at S phase at 7.80 uM after 48 hrs; assay type: functional; method in brief: as §1
HeLa [17] = assay: Cytotoxicity against human HeLa cells after 72 hrs by MTT assay; assay type: functional, cell-based
HCT-116 [18] = assay: Cell cycle arrest in human HCT116 cells assessed as accumulation at G2/M phase at 5.10 uM after 24 hrs; assay type: functional; method in brief: as §1
HCT-116 [19] = assay: Cell cycle arrest in human HCT116 cells assessed as accumulation at S phase at 5.10 uM after 24 hrs; assay type: functional; method in brief: as §1
HeLa [20] = assay: Cell cycle arrest in human HeLa cells assessed as accumulation at G2/M phase at 7.80 uM after 48 hrs; assay type: functional; method in brief: as §1
HeLa [21] = assay: Cytotoxicity against human HeLa cells after 48 hrs by MTT assay; assay type: functional, cell-based
HCT-116 [22] = assay: Induction of apoptosis in human HCT116 cells at 5.10 uM after 24 hrs; assay type: functional; method in brief: as §4
HCT-116 [23] = assay: Cytotoxicity against human HCT116 cells after 48 hrs by MTT assay; assay type: functional, cell-based; conditions: HCT-116, 48 h
HeLa [24] = assay: Induction of apoptosis in human HeLa cells at 7.80 uM after 24 hrs; assay type: functional; method in brief: as §4
HCT-116 [25] = assay: Cell cycle arrest in human HCT116 cells assessed as accumulation at G0/G1 phase at 5.10 uM after 48 hrs; assay type: functional; method in brief: as §3
DNA [26] = assay: Binding affinity to calf thymus DNA at 4 uM by fluorescence spectrophotometric titration; assay type: nucleic-acid assay; conditions: Bos taurus
Method in brief: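 ctDNA sonicated in TE buffer, concentration taken from A260 and given in base pairs. Compound (4 µM) in 0.01 M Tris, pH 7.4, 25 °C titrated with ctDNA (0–55 µM bp) until spectra stopped changing. Excitation 424 nm, slit widths 10 nm; binding constant derived from the change in emission.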

HCT-116 [27] = assay: Cytotoxicity against human HCT116 cells after 72 hrs by MTT assay; assay type: functional, cell-based; conditions: Homo sapiens, HCT-116, 72 h
HCT-116 [28] = assay: Antiproliferative activity against human HCT116 cells assessed as decrease in total cell population at 5.10 uM after 24 hrs; assay type: functional; design: scale not given: the % may be the effect or the level left; method in brief: as §2
HCT-116 [29] = assay: Cell cycle arrest in human HCT116 cells assessed as accumulation at S phase at 5.10 uM after 48 hrs; assay type: functional; method in brief: as §1
HCT-116 [30] = assay: Induction of DNA fragmentation in human HCT116 cells after 48 hrs; assay type: functional, cell-based; method in brief: as §5
HeLa [31] = assay: Antiproliferative activity against human HeLa cells assessed as decrease in total cell population at 7.80 uM after 48 hrs; assay type: functional; design: scale not given: the % may be the effect or the level left; method in brief: as §2
HeLa [32] = assay: Cell cycle arrest in human HeLa cells assessed as accumulation at S phase at 7.80 uM after 24 hrs; assay type: functional; method in brief: as §1

- Activity (DNA [9]): Active
- K (DNA [26]): 1.7 ×10⁵ /M
SMILES: CCCCCNC(=O)Nc1ccc2cc3ccc(NC(=O)NCCCCC)cc3nc2c1.Cl
- Activity (HeLa [1]): 72.24%
- Activity (HeLa [2]): 61%
- Activity (HCT-116 [3]): 37.04%
- Activity (HCT-116 [4]): 78.81%
- Activity (HeLa [5]): 13.54%
- Activity (HeLa [6]): 3.86%
- Activity (HCT-116 [7]): 38.62%
- Activity (HeLa [8]): 0.89%
- Activity (HCT-116 [10]): Active
- Activity (HCT-116 [11]): 21.22%
- Activity (HCT-116 [12]): 88.58%
- Activity (HeLa [13]): 87.47%
- Activity (HCT-116 [14]): 11.33%
- Activity (HeLa [15]): 3.62%
- Activity (HeLa [16]): 17.38%
- IC50 (HeLa [17]): 13.3 µM
- Activity (HCT-116 [18]): 44.05%
- Activity (HCT-116 [19]): 17.34%
- Activity (HeLa [20]): 10.39%
- IC50 (HeLa [21]): 7.78 µM
- Activity (HCT-116 [22]): 10.67%
- IC50 (HCT-116 [23]): 5.12 µM
- Activity (HeLa [24]): 1.33%
- Activity (HCT-116 [25]): 40.8%
- IC50 (HCT-116 [27]): 3.48 µM
- Activity (HCT-116 [28]): 45.85%
- Activity (HCT-116 [29]): 22.16%
- Activity (HCT-116 [30]): Active
- Activity (HeLa [31]): 101.34%
- Activity (HeLa [32]): 25.46%
